{
  "source": "paper PMC3878182",
  "about": "(Xenobiotica; the fate of foreign compounds in biological …, 2013)",
  "key": {"liver tissue slices [1]": {"system": "liver tissue slices", "experiment": "PCB 136 levels and partitioning in liver tissue slice incubations", "type": "in vitro ADME, Sprague-Dawley rats", "method_in_brief": "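Two liver slices were placed in 2 mL K-H buffer and given test compound (final 5 μM; 10 nmol per incubation; DMSO) for 2 h at 37 °C, 5% CO2/95% air. Slices were washed in cold buffer and homogenized. Medium and homogenate were quantified by GC-63Ni-μECD (DB1-MS column); calibration was linear over 1–1000 ng/mL. Slice levels are per mg protein and as % of dose. n=2 or 3 animals, triplicate incubations, mean ± SD.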"}, "liver tissue slices [2]": {"system": "liver tissue slices", "experiment": "Liver slice viability", "type": "cell-based, Sprague-Dawley rats", "method_in_brief": "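Liver slices came from adult rats, either naive or pretreated with PB or DEX, taken 24 h after the last dose into cold Krebs-Henseleit buffer, pH 7.5. Two slices per vial in 2 mL buffer received test compound (final 5 μM) or DMSO, 2 h, 37 °C, 5 % CO2/95 % air. LDH in medium and homogenate gave % release = A1×D1/(A1×D1+A2×D2); viable was <30 %.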"}, "[3]": {"system": "hippocampal tissue slices", "experiment": "PCB 136 levels in hippocampal tissue slice cultures relative to medium", "type": "in vitro ADME, Sprague Dawley rats (PND4 pups)", "conditions": "for Medium-to-tissue slice ratio of PCB 136: day 14", "method_in_brief": "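Hippocampi from PND4 rat pups were cultured as slices. From 5 DIV, racemic test compound (5 μM; vehicle 0.1% DMSO) was added to 1 mL medium per well, renewed every 2 days for 14 days. Medium from each change and slices at day 14 were stored at −20 °C and analysed. The medium-to-slice ratio was taken at day 14.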"}, "liver tissue slices [4]": {"system": "liver tissue slices", "experiment": "Formation of hydroxylated PCB 136 metabolites in liver tissue slices", "type": "in vitro ADME, Sprague-Dawley rats", "conditions": "for ΣOH-PCB as percent of PCB 136: PCB 136 5 μM (10 nmol), 2 h, slices plus medium"}, "[5]": {"system": "hippocampal slice cultures", "experiment": "Propidium iodide", "type": "cell-based, Sprague Dawley rats (PND4 pups)"}, "ryanodine receptor (RyR)": {"system": "ryanodine receptor (RyR)", "conditions": "ref Pessah et al., 2006; cited from earlier work"}, "[6]": {"system": "hippocampal slice cultures", "experiment": "LDH release in hippocampal slice cultures", "type": "cell-based, Sprague Dawley rats (PND4 pups)", "conditions": "PCB 136 ≤ 5 μM for 14 d", "method_in_brief": "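Hippocampi from PND4 pups of timed-pregnant Sprague Dawley rats were cultured as slices. From 5 DIV, racemic test compound or vehicle (0.1 % DMSO) was added to 1 mL medium, renewed every 2 days for 14 days. LDH release was measured with a membrane-integrity fluorescence kit. Mean ± SEM, n = 2 wells per group.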"}, "[7]": {"experiment": "Effect of inducer treatment on body and liver weights of rats", "type": "in vivo, Sprague-Dawley rats", "conditions": "i.p. inducer treatment"}, "CYP1A2": {"system": "CYP1A2", "experiment": "Hepatic P450 transcript levels", "type": "in vivo, Sprague-Dawley rats", "conditions": "liver slices from male rats"}, "CYP3A2": {"system": "CYP3A2", "experiment": "Hepatic P450 transcript levels", "type": "in vivo, Sprague-Dawley rats", "conditions": "liver slices from male rats"}, "[8]": {"conditions": "DEX-treated female rats, PCB 136 5 μM (10 nmol), 2 h, 37°C"}, "[9]": {"conditions": "DEX-treated male rats, PCB 136 5 μM (10 nmol), 2 h, 37°C"}, "[10]": {"conditions": "PB-treated female rats, PCB 136 5 μM (10 nmol), 2 h, 37°C"}, "[11]": {"conditions": "PB-treated male rats, PCB 136 5 μM (10 nmol), 2 h, 37°C"}, "[12]": {"conditions": "naïve control (CTL) female rats, PCB 136 5 μM (10 nmol), 2 h, 37°C"}, "[13]": {"conditions": "naïve control (CTL) male rats, PCB 136 5 μM (10 nmol), 2 h, 37°C"}},
  "data": [
    {"smiles": "Clc1ccc(Cl)c(-c2c(Cl)ccc(Cl)c2Cl)c1Cl", "note": "[PCB 136, 2,2′,3,3′,6,6′-hexachlorobiphenyl]", "values": [
      {"measurement": "PCB 136 in medium", "setting": "liver tissue slices [1]; [8]", "value": "6.7 ± 0.7", "unit": "nmol"},
      {"measurement": "PCB 136 in tissue slices", "setting": "liver tissue slices [1]; [8]", "value": "2.1 ± 0.3", "unit": "nmol"},
      {"measurement": "PCB 136 in tissue slices", "setting": "liver tissue slices [1]; DEX-treated female rats, PCB 136 5 μM, 2 h", "value": "42 ± 14", "unit": "ng/mg protein"},
      {"measurement": "PCB 136 in medium", "setting": "liver tissue slices [1]; [9]", "value": "5.7 ± 0.3", "unit": "nmol"},
      {"measurement": "PCB 136 in tissue slices", "setting": "liver tissue slices [1]; [9]", "value": "1.8 ± 0.4", "unit": "nmol"},
      {"measurement": "PCB 136 in tissue slices", "setting": "liver tissue slices [1]; DEX-treated male rats, PCB 136 5 μM, 2 h", "value": "27 ± 7", "unit": "ng/mg protein"},
      {"measurement": "PCB 136 in medium", "setting": "liver tissue slices [1]; [10]", "value": "9.5 ± 0.5", "unit": "nmol"},
      {"measurement": "PCB 136 in tissue slices", "setting": "liver tissue slices [1]; [10]", "value": "2.5 ± 0.4", "unit": "nmol"},
      {"measurement": "PCB 136 in tissue slices", "setting": "liver tissue slices [1]; PB-treated female rats, PCB 136 5 μM, 2 h", "value": "53 ± 10", "unit": "ng/mg protein"},
      {"measurement": "PCB 136 in medium", "setting": "liver tissue slices [1]; [11]", "value": "8.6 ± 0.4", "unit": "nmol"},
      {"measurement": "PCB 136 in tissue slices", "setting": "liver tissue slices [1]; [11]", "value": "1.3 ± 0.3", "unit": "nmol"},
      {"measurement": "PCB 136 in tissue slices", "setting": "liver tissue slices [1]; PB-treated male rats, PCB 136 5 μM, 2 h", "value": "21 ± 6", "unit": "ng/mg protein"},
      {"measurement": "Percent of total PCB 136 associated with liver tissue slices", "setting": "liver tissue slices [1]; both sexes, all treatment groups", "value": "13–25%"},
      {"measurement": "PCB 136 in tissue slices as percent of total PCB 136 dose added", "setting": "liver tissue slices [1]; female liver slices, 2 h", "value": "21–25%"},
      {"measurement": "PCB 136 in tissue slices as percent of total PCB 136 dose", "setting": "liver tissue slices [1]; male liver slices, 2 h", "value": "13–23%"},
      {"measurement": "PCB 136 in medium", "setting": "liver tissue slices [1]; [12]", "value": "8.5 ± 0.1", "unit": "nmol"},
      {"measurement": "PCB 136 in tissue slices", "setting": "liver tissue slices [1]; [12]", "value": "2.4 ± 0.5", "unit": "nmol"},
      {"measurement": "PCB 136 in tissue slices", "setting": "liver tissue slices [1]; naïve control (CTL) female rats, PCB 136 5 μM, 2 h", "value": "45 ± 15", "unit": "ng/mg protein"},
      {"measurement": "PCB 136 in medium", "setting": "liver tissue slices [1]; [13]", "value": "6.3 ± 0.3", "unit": "nmol"},
      {"measurement": "PCB 136 in tissue slices", "setting": "liver tissue slices [1]; [13]", "value": "2.3 ± 0.1", "unit": "nmol"},
      {"measurement": "PCB 136 in tissue slices", "setting": "liver tissue slices [1]; naïve control (CTL) male rats, PCB 136 5 μM, 2 h", "value": "33 ± 5", "unit": "ng/mg protein"},
      {"measurement": "Acute toxicity to liver slices", "setting": "liver tissue slices [2]; 2 h incubation with PCB 136 at 5 μM", "value": "not acutely toxic"},
      {"measurement": "LDH release to the medium", "setting": "liver tissue slices [2]; all slices used in the PCB 136 metabolism experiments, 2 h incubation", "value": "13.2 ± 6.6", "unit": "%"},
      {"measurement": "LDH release", "setting": "liver tissue slices [2]; slices treated with PCB 136 5 μM, 2 h", "value": "13.1 ± 6.6", "unit": "%"},
      {"measurement": "PCB 136 in slices as percent of the PCB 136 (1.8 μg) added on day 12", "setting": "[3]; female pups", "value": "1.5 ± 0.8", "unit": "%"},
      {"measurement": "Average PCB 136 amount associated with the tissue slices", "setting": "[3]; female pups, after 14 days", "value": "27 ± 15", "unit": "ng"},
      {"measurement": "Medium-to-tissue slice ratio of PCB 136", "setting": "[3]; female pups", "value": "24 ± 8"},
      {"measurement": "PCB 136 in slices as percent of total PCB dose added", "setting": "[3]; female pups, total dose 12.6 μg", "value": 0.2, "unit": "%"},
      {"measurement": "PCB 136 in slices as percent of the PCB 136 (1.8 μg) added on day 12", "setting": "[3]; male pups", "value": "1.8 ± 0.3", "unit": "%"},
      {"measurement": "PCB 136 amount associated with tissue slices", "setting": "[3]; male pups, after 14 days", "value": "32 ± 6", "unit": "ng"},
      {"measurement": "Medium-to-tissue slice ratio of PCB 136", "setting": "[3]; male pups", "value": "26 ± 10"},
      {"measurement": "PCB 136 in slices as percent of total PCB dose", "setting": "[3]; male pups, total dose 12.6 μg", "value": 0.3, "unit": "%"},
      {"measurement": "Average PCB 136 concentration in the incubation medium", "setting": "[3]; slice cultures from female pups, 5 μM racemic PCB 136, 14 days", "value": "830 ± 80", "unit": "ng/mL"},
      {"measurement": "Average PCB 136 levels in the incubation medium", "setting": "[3]; slice cultures from male pups, 5 μM racemic PCB 136, 14 days", "value": "570 ± 220", "unit": "ng/mL"},
      {"measurement": "ΣOH-PCB as percent of PCB 136", "setting": "liver tissue slices [4]; DEX-treated female rats", "value": "2.7 ± 1.3", "unit": "%"},
      {"measurement": "ΣOH-PCB as percent of PCB 136", "setting": "liver tissue slices [4]; PB-treated female rats", "value": "5.3 ± 1.1", "unit": "%"},
      {"measurement": "ΣOH-PCB as percent of PCB 136", "setting": "liver tissue slices [4]; PB-treated male rats", "value": "11 ± 2.7", "unit": "%"},
      {"measurement": "Percent of total PCB 136 metabolized to OH-PCBs", "setting": "liver tissue slices [4]; liver slices from female rats, within 2 h", "value": "≤ 5", "unit": "%"},
      {"measurement": "Percent of total PCB converted to OH-PCBs", "setting": "liver tissue slices [4]; liver slices from male rats", "value": "at least 11%"},
      {"measurement": "ΣOH-PCB as percent of PCB 136", "setting": "liver tissue slices [4]; naïve control (CTL) male rats", "value": "1.1 ± 0.4", "unit": "%"},
      {"measurement": "PI uptake (confocal images)", "setting": "[5]; PCB 136 at 5 μM for 14 days vs vehicle", "value": "no significant differences"},
      {"measurement": "PI uptake", "setting": "[5]; racemic PCB 136 at 5 or 10 μM, 3 d exposure from 5 DIV, vs vehicle", "value": "had no significant effect on PI uptake"},
      {"measurement": "RyR activity / sensitization", "setting": "ryanodine receptor (RyR)", "value": "RyR active"},
      {"measurement": "LDH release relative to vehicle controls", "setting": "[6]", "value": "did not significantly alter LDH release"}
    ]},
    {"smiles": "CCC1(c2ccccc2)C(=O)NC(=O)NC1=O", "note": "[Phenobarbital (PB), phenobarbital]", "values": [
      {"measurement": "Liver weight", "setting": "[7]; female rats", "value": "10.1 ± 0.4", "unit": "g"},
      {"measurement": "Liver-to-final body weight ratio", "setting": "[7]; female rats", "value": "4.5 ± 0.2"},
      {"measurement": "Percent change in body weight", "setting": "[7]; female rats", "value": "5.5 ± 1.3", "unit": "%"},
      {"measurement": "Liver weight", "setting": "[7]; male rats", "value": "16.0 ± 2.0", "unit": "g"},
      {"measurement": "Liver-to-final body weight ratio", "setting": "[7]; male rats", "value": "5.3 ± 0.9"},
      {"measurement": "Percent change in body weight", "setting": "[7]; male rats", "value": "−2.0 ± 7.0", "unit": "%"},
      {"measurement": "CYP1A2 transcript level vs CTL", "setting": "CYP1A2", "value": "not changed"},
      {"measurement": "CYP3A2 transcript level vs CTL", "setting": "CYP3A2", "value": "significantly induced by DEX but not PB"}
    ]}
  ]
}
